37 molecules from ChEMBL document CHEMBL1177806, “Synthesis and biological activity of halophenols as potent antioxidant and cytoprotective agents” (Bioorg Med Chem Lett, 2010) can be followed below.

pEC50, pIC50: −log10 of the molar value. Active and inactive are the calls of the source. The rule behind the calls is not given here.

Assay [1] relates to HUVEC. The experiment in a line: Cytoprotective activity against H2O2-induced cell injury in HUVEC cells. It is filed as functional, cell-based. The following applies: Homo sapiens. In short, it runs like this: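 Cytoprotection was measured in human umbilical vein endothelial cells (HUVEC) injured with hydrogen peroxide and reported as EC50.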
Assay [2] in a line: Antioxidant activity assessed as DPPH scavenging activity after 4 hrs […]. It is filed as functional.
In assay [3] the test system is HUVEC. Nature of the assay: Cytoprotective activity against H2O2-induced cell injury in HUVEC cells at 5 ug/mL after 4 hrs […]. It counts as functional, cell-based. The following applies: Homo sapiens.
Assay [4] in a line: Antioxidant activity assessed as DPPH scavenging activity at 100 ug/mL. It counts as functional.

Consider `Oc1cc(Cc2ccccc2)c(Br)c(Br)c1O`, for which, in the assay with HUVEC [1], the negative-log EC50 (pEC50) is 5.41. In assay [2], the pIC50 was 4.06.
For `Cc1cc(C(C)(C)C)c(O)c(C(C)(C)C)c1` [BUTYLATED HYDROXYTOLUENE], in assay [2], the negative-log IC50 (pIC50) was 3.77.
Regarding `COc1cc(Br)c(Cc2ccccc2)cc1OC`, the result (with HUVEC [3]; in assay [4]) was inactive.
For the molecule `O=C(c1ccc(Cl)cc1)c1ccc(O)c(O)c1`, the pEC50 in the assay on HUVEC [1] is 5.05. The negative logarithm of the IC50 (pIC50) in assay [2] is 3.99.
`COc1ccc(C(=O)c2ccccc2)cc1OC`: the outcome (with HUVEC [3]; in assay [4]) was inactive.
Consider `COc1cc(Br)c(C(=O)c2cc(Br)ccc2OC)cc1OC`, for which the outcome (with HUVEC [3]; in assay [4]) was inactive.
`Oc1cc(Br)c(Cc2ccc(O)c(Br)c2)cc1O` gave a negative-log EC50 (pEC50) in the assay on HUVEC [1] of 4.89. Besides, the negative logarithm of the IC50 (pIC50) in assay [2] is 4.06.
On to `Oc1ccc(Cc2cccc(Cl)c2)cc1O`, for which the result in the assay on HUVEC [3] was inactive. Also, the pIC50 in assay [2] is 3.65.
For the molecule `COc1ccc(C(=O)c2c(Br)c(OC)c(OC)c(OC)c2Br)cc1OC`, the outcome (with HUVEC [3]; in assay [4]) was inactive.
Turning to `O=C(c1ccccc1)c1cc(O)c(O)c(Br)c1Br`, the pEC50 with HUVEC [1] was 6.10. For the same molecule, the pIC50 in assay [2] was 4.06.
On to `COc1ccc(C(=O)c2ccc(Cl)cc2)cc1OC`, for which the result (with HUVEC [3]; in assay [4]) was inactive.
Regarding `COc1ccc(Cc2c(Br)c(OC)c(OC)c(OC)c2Br)cc1OC`, the outcome (in the assay on HUVEC [3]; in assay [4]) was inactive.
With `COc1cc(C(=O)c2ccccc2)c(Br)c(Br)c1OC`, the result (in the assay with HUVEC [3]; in assay [4]) was inactive.
The molecule `O=C(c1cccc(Cl)c1)c1ccc(O)c(O)c1` had a pEC50 with HUVEC [1] of 5.30. Further, the pIC50 in assay [2] was 3.96.
Consider `COc1cc(Cc2ccccc2)c(Br)c(Br)c1OC`, for which the result (in the assay with HUVEC [3]; in assay [4]) was inactive.
On to `COc1ccc(Cc2ccc(Cl)cc2)cc1OC`, for which the result (in the assay on HUVEC [3]; in assay [4]) was inactive.
As for `Oc1cc(Br)c(Cc2cc(Br)ccc2O)cc1O`, in the assay on HUVEC [1], the pEC50 is 5.96. Besides, the negative logarithm of the IC50 (pIC50) in assay [2] is 4.05.
With `COc1ccc(Cc2cccc(Cl)c2)cc1OC`, the outcome (with HUVEC [3]; in assay [4]) was inactive.
In the assay on HUVEC [1], `O=C(c1cc(Br)ccc1O)c1cc(O)c(O)cc1Br` showed a pEC50 of 6.40. In assay [2], the pIC50 was 4.10.
`O=c1c(O)c(-c2ccc(O)c(O)c2)oc2cc(O)cc(O)c12` [QUERCETIN] had a pEC50 in the assay with HUVEC [1] of 4.74.
In turn, `O=C(c1ccc(O)c(Br)c1)c1cc(O)c(O)cc1Br` showed a negative-log EC50 (pEC50) in the assay on HUVEC [1] of 5.70. Besides, the pIC50 in assay [2] is 4.21.
As for `O=C(c1ccc(O)c(O)c1)c1ccccc1Cl`, the result in the assay with HUVEC [3] was inactive. For the same molecule, the pIC50 in assay [2] was 3.95.
In the case of `Oc1ccc(Cc2ccccc2Cl)cc1O`, in the assay with HUVEC [3], the result was inactive. The pIC50 in assay [2] is 3.88.
As for `COc1ccc(Cc2c(Cl)c(OC)c(OC)c(OC)c2Cl)cc1OC`, the result (in the assay on HUVEC [3]; in assay [4]) was inactive.
In the case of `COc1cc(Br)c(C(=O)c2ccccc2)cc1OC`, the result (in the assay with HUVEC [3]; in assay [4]) was inactive.
Take `O=C(c1ccccc1)c1cc(O)c(O)cc1Br`: the negative logarithm of the EC50 (pEC50) in the assay on HUVEC [1] is 4.94. Moreover, the negative-log IC50 (pIC50) in assay [2] is 4.08.
For `O=C(c1ccc(O)c(O)c1)c1c(Cl)c(O)c(O)c(O)c1Cl`, in the assay on HUVEC [3], the outcome was inactive. In assay [2], the pIC50 is 4.06.
Turning to `COc1ccc(C(=O)c2cc(OC)c(OC)cc2Br)cc1Br`, the result (in the assay on HUVEC [3]; in assay [4]) was inactive.
For `COc1ccc(C(=O)c2c(Cl)c(OC)c(OC)c(OC)c2Cl)cc1OC`, the result (in the assay on HUVEC [3]; in assay [4]) was inactive.
Consider `Oc1cc(Br)c(Cc2ccccc2)cc1O`, for which, in the assay on HUVEC [1], the negative logarithm of the EC50 (pEC50) was 4.91. The pIC50 in assay [2] is 3.79.
Take `Oc1ccc(Cc2c(Br)c(O)c(O)c(O)c2Br)cc1O`: in the assay with HUVEC [3], the result was inactive. The negative-log IC50 (pIC50) in assay [2] was 4.07.
The matching figures for `Oc1ccc(Cc2c(Cl)c(O)c(O)c(O)c2Cl)cc1O`: “inactive” and 3.99.
For `COc1ccc(Br)cc1Cc1cc(OC)c(OC)cc1Br`, the outcome (in the assay on HUVEC [3]; in assay [4]) was inactive.
Regarding `COc1ccc(Cc2ccccc2Cl)cc1OC`, the result (with HUVEC [3]; in assay [4]) was inactive.
With `COc1ccc(Cc2cc(OC)c(OC)cc2Br)cc1Br`, the result (in the assay with HUVEC [3]; in assay [4]) was inactive.
The molecule `Oc1ccc(Cc2ccc(Cl)cc2)cc1O` gave a pEC50 in the assay with HUVEC [1] of 5.06. In addition, in assay [2], the pIC50 is 3.69.
`O=C(c1ccc(O)c(O)c1)c1c(Br)c(O)c(O)c(O)c1Br`: in the assay on HUVEC [3], the outcome was inactive. Also, the pIC50 in assay [2] was 4.02.
